ChEMBL document CHEMBL5303300, “EUbOPEN Chemogenomics Library - Multiplex” (2023)
Several values for one entry are separate records, joined by “and”; a condition that tells them apart may be missing. Equal entries are not always repeated.

Assays:
Format in all cases: toxicity, cell-based
[1] = system: Fibroblast; assay: Multiplex assay against human fibroblast; conditions: number of replicates 2
In short: (§1)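 Phenotypes for tubulin, mitochondrial mass and membrane permeability are expressed as per cents of healthy-nucleus cells. Cells were stained live at seeding with Hoechst33342, BioTracker Green Microtubule Cytoskeleton Dye, MitoTracker Red and Annexin V Alexa Fluor 680, then imaged after compound addition on a CQ1 microscope at 37°C and 5% CO2. Machine-learning gating in CellPathfinder separated Hoechst high-intensity objects from normal cells, divided normal cells by nuclear state (healthy, pyknosed, fragmented) and divided pyknosed cells into mitotic or apoptotic.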

[2] = system: HEK-293T; assay: Multiplex assay against HEK293T; conditions: human, number of replicates 2; in short: as §1
[3] = system: U2OS; assay: Multiplex assay against U2OS; conditions: human, number of replicates 2; in short: as §1
[4] = 12 h, 1 µM, compound concentration 1 uM
[5] = 12 h, 10 µM, compound concentration 10 uM
[6] = 24 h, 1 µM, compound concentration 1 uM
[7] = 24 h, 10 µM, compound concentration 10 uM
[8] = 48 h, 1 µM, compound concentration 1 uM
[9] = 48 h, 10 µM, compound concentration 10 uM

## COc1cc2nc(-c3cc(F)ccc3O)nc(N[C@@H]3CNC[C@H]3C(C)(C)O)c2cc1OC.Cl.Cl
[1]; [4]
  Population Apoptotic (%): 35% and 34%
  Population Healthy Nuclei (%): 60% and 58%
  Population Hoechst High Intensity Objects (%): 0%
  Population Membrane Permeable-Phenotype (%): 11% and 9%
  Population Mitochondria Different-Phenotype (%): 0% and 2%
  Population Mitotic Cells (%): 65%
  Population Normal (%): 100%
  Population Pyknosed Nuclei (%): 33% and 24%
  Population Tubulin-Different-Phenotype (%): 48% and 46%
  Total Cell Count: 178 and 189
[1]; [5]
  Population Apoptotic (%): 72% and 73%
  Population Healthy Nuclei (%): 8% and 16%
  Population Hoechst High Intensity Objects (%): 0%
  Population Mitochondria Different-Phenotype (%): 26% and 25%
  Population Mitotic Cells (%): 27% and 26%
  Population Normal (%): 99% and 100%
  Population Pyknosed Nuclei (%): 85% and 67%
  Population Tubulin-Different-Phenotype (%): 86% and 67%
  Total Cell Count: 170 and 187
[1]; [6]
  Population Apoptotic (%): 44% and 53%
  Population Fragmented Nuclei (%): 15% and 17%
  Population Healthy Nuclei (%): 63% and 65%
  Population Hoechst High Intensity Objects (%): 0%
  Population Membrane Permeable-Phenotype (%): 4% and 1%
  Population Mitochondria Different-Phenotype (%): 0% and 3%
  Population Mitotic Cells (%): 55% and 46%
  Population Normal (%): 99% and 100%
  Population Pyknosed Nuclei (%): 21% and 17%
  Population Tubulin-Different-Phenotype (%): 26% and 37%
  Total Cell Count: 211 and 188
[1]; [7]
  Population Apoptotic (%): 87% and 93%
  Population Healthy Nuclei (%): 1% and 2%
  Population Hoechst High Intensity Objects (%): 0%
  Population Membrane Permeable-Phenotype (%): 50% and 25%
  Population Mitochondria Different-Phenotype (%): 0% and 25%
  Population Mitotic Cells (%): 12% and 6%
  Population Normal (%): 100%
  Population Pyknosed Nuclei (%): 92% and 80%
  Population Tubulin-Different-Phenotype (%): 50%
  Total Cell Count: 168
[1]; [8]
  Population Apoptotic (%): 59% and 75%
  Population Fragmented Nuclei (%): 13% and 17%
  Population Healthy Nuclei (%): 75% and 70%
  Population Hoechst High Intensity Objects (%): 0%
  Population Membrane Permeable-Phenotype (%): 4% and 1%
  Population Mitochondria Different-Phenotype (%): 1% and 0%
  Population Mitotic Cells (%): 40% and 25%
  Population Normal (%): 100%
  Population Pyknosed Nuclei (%): 10% and 12%
  Population Tubulin-Different-Phenotype (%): 27% and 11%
  Total Cell Count: 201 and 191
[1]; [9]
  Population Apoptotic (%): 94% and 92%
  Population Fragmented Nuclei (%): 18% and 9%
  Population Healthy Nuclei (%): 3% and 4%
  Population Hoechst High Intensity Objects (%): 0%
  Population Membrane Permeable-Phenotype (%): 33% and 42%
  Population Mitochondria Different-Phenotype (%): 0%
  Population Mitotic Cells (%): 5% and 7%
  Population Normal (%): 100% and 99%
  Population Pyknosed Nuclei (%): 77% and 85%
  Population Tubulin-Different-Phenotype (%): 33% and 85%
  Total Cell Count: 171 and 162
[2]; [4]
  Population Apoptotic (%): 40% and 65%
  Population Fragmented Nuclei (%): 4% and 3%
  Population Healthy Nuclei (%): 86% and 83%
  Population Hoechst High Intensity Objects (%): 6% and 5%
  Population Membrane Permeable-Phenotype (%): 4% and 3%
  Population Mitochondria Different-Phenotype (%): 24% and 25%
  Population Mitotic Cells (%): 59% and 34%
  Population Normal (%): 93% and 94%
  Population Pyknosed Nuclei (%): 9% and 13%
  Population Tubulin-Different-Phenotype (%): 78%
  Total Cell Count: 681 and 543
[2]; [5]
  Population Apoptotic (%): 78% and 80%
  Population Fragmented Nuclei (%): 2%
  Population Healthy Nuclei (%): 62% and 61%
  Population Hoechst High Intensity Objects (%): 7% and 8%
  Population Membrane Permeable-Phenotype (%): 4% and 2%
  Population Mitochondria Different-Phenotype (%): 82% and 75%
  Population Mitotic Cells (%): 21% and 19%
  Population Normal (%): 92% and 91%
  Population Pyknosed Nuclei (%): 35%
  Population Tubulin-Different-Phenotype (%): 97%
  Total Cell Count: 476 and 483
[2]; [6]
  Population Apoptotic (%): 47% and 69%
  Population Fragmented Nuclei (%): 6%
  Population Healthy Nuclei (%): 85% and 84%
  Population Hoechst High Intensity Objects (%): 8% and 9%
  Population Membrane Permeable-Phenotype (%): 3%
  Population Mitochondria Different-Phenotype (%): 12% and 17%
  Population Mitotic Cells (%): 52% and 30%
  Population Normal (%): 91% and 90%
  Population Pyknosed Nuclei (%): 7% and 8%
  Population Tubulin-Different-Phenotype (%): 63% and 68%
  Total Cell Count: 1032 and 692
[2]; [7]
  Population Apoptotic (%): 87% and 80%
  Population Fragmented Nuclei (%): 4% and 2%
  Population Healthy Nuclei (%): 50% and 51%
  Population Hoechst High Intensity Objects (%): 20% and 25%
  Population Membrane Permeable-Phenotype (%): 6% and 4%
  Population Mitochondria Different-Phenotype (%): 65% and 68%
  Population Mitotic Cells (%): 12% and 20%
  Population Normal (%): 79% and 74%
  Population Pyknosed Nuclei (%): 45%
  Population Tubulin-Different-Phenotype (%): 84% and 89%
  Total Cell Count: 441 and 428
[2]; [8]
  Population Apoptotic (%): 22% and 35%
  Population Fragmented Nuclei (%): 14% and 7%
  Population Healthy Nuclei (%): 82% and 88%
  Population Hoechst High Intensity Objects (%): 9% and 11%
  Population Membrane Permeable-Phenotype (%): 3% and 1%
  Population Mitochondria Different-Phenotype (%): 1% and 3%
  Population Mitotic Cells (%): 77% and 64%
  Population Normal (%): 90% and 88%
  Population Pyknosed Nuclei (%): 3% and 4%
  Population Tubulin-Different-Phenotype (%): 26% and 35%
  Total Cell Count: 2589 and 1346
[2]; [9]
  Population Apoptotic (%): 85% and 77%
  Population Fragmented Nuclei (%): 4% and 3%
  Population Healthy Nuclei (%): 32% and 30%
  Population Hoechst High Intensity Objects (%): 21% and 24%
  Population Membrane Permeable-Phenotype (%): 6% and 5%
  Population Mitochondria Different-Phenotype (%): 58%
  Population Mitotic Cells (%): 14% and 22%
  Population Normal (%): 78% and 75%
  Population Pyknosed Nuclei (%): 62% and 66%
  Population Tubulin-Different-Phenotype (%): 82% and 81%
  Total Cell Count: 411 and 392
[3]; [4]
  Population Apoptotic (%): 100% and 76%
  Population Healthy Nuclei (%): 57% and 82%
  Population Hoechst High Intensity Objects (%): 0%
  Population Membrane Permeable-Phenotype (%): 21% and 13%
  Population Mitochondria Different-Phenotype (%): 18% and 27%
  Population Mitotic Cells (%): 0% and 23%
  Population Normal (%): 100% and 99%
  Population Pyknosed Nuclei (%): 17% and 10%
  Population Tubulin-Different-Phenotype (%): 46% and 30%
[3]; [5]
  Population Apoptotic (%): 96% and 91%
  Population Fragmented Nuclei (%): 14% and 11%
  Population Healthy Nuclei (%): 5% and 3%
  Population Hoechst High Intensity Objects (%): 0%
  Population Membrane Permeable-Phenotype (%): 100%
  Population Mitochondria Different-Phenotype (%): 50% and 66%
  Population Mitotic Cells (%): 3% and 8%
  Population Normal (%): 100%
  Population Pyknosed Nuclei (%): 79% and 85%
  Population Tubulin-Different-Phenotype (%): 100%
[3]; [6]
  Population Apoptotic (%): 83% and 85%
  Population Fragmented Nuclei (%): 23% and 9%
  Population Healthy Nuclei (%): 65% and 74%
  Population Hoechst High Intensity Objects (%): 0%
  Population Membrane Permeable-Phenotype (%): 26% and 12%
  Population Mitochondria Different-Phenotype (%): 23% and 34%
  Population Mitotic Cells (%): 16% and 14%
  Population Normal (%): 100%
  Population Pyknosed Nuclei (%): 11% and 16%
  Population Tubulin-Different-Phenotype (%): 47% and 34%
[3]; [7]
  Population Apoptotic (%): 91% and 90%
  Population Fragmented Nuclei (%): 14% and 22%
  Population Healthy Nuclei (%): 3% and 0%
  Population Hoechst High Intensity Objects (%): 2% and 0%
  Population Mitotic Cells (%): 8% and 9%
  Population Normal (%): 97% and 100%
  Population Pyknosed Nuclei (%): 82% and 77%
[3]; [8]
  Population Apoptotic (%): 84% and 94%
  Population Fragmented Nuclei (%): 17% and 6%
  Population Healthy Nuclei (%): 52% and 77%
  Population Hoechst High Intensity Objects (%): 0%
  Population Membrane Permeable-Phenotype (%): 12% and 9%
  Population Mitochondria Different-Phenotype (%): 27% and 34%
  Population Mitotic Cells (%): 15% and 5%
  Population Normal (%): 100%
  Population Pyknosed Nuclei (%): 30% and 15%
  Population Tubulin-Different-Phenotype (%): 24% and 34%
[3]; [9]
  Population Apoptotic (%): 96% and 89%
  Population Fragmented Nuclei (%): 10% and 19%
  Population Healthy Nuclei (%): 3% and 4%
  Population Hoechst High Intensity Objects (%): 0%
  Population Membrane Permeable-Phenotype (%): 100% and 85%
  Population Mitochondria Different-Phenotype (%): 100% and 71%
  Population Mitotic Cells (%): 4% and 10%
  Population Normal (%): 100% and 99%
  Population Pyknosed Nuclei (%): 86% and 76%
  Population Tubulin-Different-Phenotype (%): 100% and 85%
